Results from different studies.
Compare with care: the assays were run in different laboratories.
Target: Protein-tyrosine kinase 2-beta (PTK2B, Homo sapiens, UniProt Q14289)

SMILES	test	setting	quantity	result
CC(C)(C)c1nc2c(s1)c1nc(N)ncc1c1ccc(NS(=O)(=O)c3c(F)cccc3F)c(F)c12	enzyme activity, inhibitor, radiometric	1 µM	remaining activity	91%
CCN(CC)CCNC(=O)c1c(C)[nH]c(/C=C2\C(=O)Nc3ccc(F)cc32)c1C	enzyme activity, inhibitor	10 µM	inhibition	97%
Cc1sc(C(=O)NC2COC2)cc1-n1cc(NC(=O)Nc2c(F)cccc2Cl)cn1	enzyme activity, inhibitor	10 µM	remaining activity	104%
COc1cc(Cl)c(C(=O)N[C@@H](CN[C@H]2CC[C@@H](N)CC2)Cc2ccc(C#N)cc2)cc1-c1ccc(CN[C@H](C)c2ccc(C)cc2)o1	enzyme activity, inhibitor	1 µM	remaining activity	101%
COc1cc2c(Nc3ccc(Br)cc3F)ncnc2cc1OCC1CCN(C)CC1	cell-free assay	0.5 µM	remaining signal	99.5%
Cc1ccc(Nc2nccc(N(C)c3ccc4c(C)n(C)nc4c3)n2)cc1S(N)(=O)=O	enzyme activity, inhibitor	10 µM	inhibition	81%
CCCOc1ccc(OC)c(F)c1C(=O)c1ccc(C(=O)N[C@@H]2CNC[C@H]2NC(=O)c2ccc3[nH]ncc3c2)cc1	enzyme activity, inhibitor	10 µM	remaining activity	77%
CN1CC(Oc2cnc(C#N)cc2-c2ccn3nc(NC(=O)C4CC4)cc3c2)C1	enzyme activity, inhibitor	1 µM	inhibition	6%
CCS(=O)(=O)c1cc2cc(C[C@](O)(CC(C)(C)c3ccc(F)cc3C(N)=O)C(F)(F)F)[nH]c2cn1	cell-free assay, competition with immobilised ligand	1 µM	remaining binding	100%
O=C(Nc1cnn(-c2csc(C(=O)NC3COC3)c2)c1)Nc1ccccc1Cl	enzyme activity, inhibitor	5 µM	remaining activity	93.5%
Cc1ccc(C(=O)NCc2ccsc2)cc1C#Cc1cn(C(C)C)c2ncnc(N)c12	enzyme activity, inhibitor	1 µM	activity vs control	57%
CCN(CC)c1ccc(C2=NNC(=O)CC2C)cc1[N+](=O)[O-] (stereo not shown)	enzyme activity, inhibitor	10 µM	remaining activity	97%
CCc1ccccc1C(=O)Nc1n[nH]c2c(C)c(F)c(C3C(C#N)=C(C)N(C)C(C)=C3C#N)cc12	cell-free assay, competition with immobilised ligand	1 µM	remaining binding	92%
CCN(CC)CCNC(=O)c1c(C)[nH]c(/C=C2\C(=O)Nc3ccc(F)cc32)c1C	enzyme activity, inhibitor	1 µM	remaining activity	30%
CNC(=O)c1cc(Oc2ccc(NC(=O)Nc3ccc(Cl)c(C(F)(F)F)c3)cc2)ccn1	enzyme activity, inhibitor	10 µM	inhibition	28%
O=C(Nc1ccc(Oc2ccc(F)cc2)cc1)N1CCc2ncccc2[C@H]1c1ccc(F)cc1	cell-free assay, competition with immobilised ligand	1 µM	remaining binding	89%
CCCS(=O)(=O)Nc1ccc(F)c(C(=O)c2c[nH]c3ncc(-c4ccc(Cl)cc4)cc23)c1F	enzyme activity, inhibitor	1 µM	inhibition	< 10%
Oc1cccc(-c2nc(N3CCOCC3)c3oc4ncccc4c3n2)c1	cell-free assay	0.5 µM	remaining signal	103%
CNC(=O)c1ccc(Nc2ncc(C(F)(F)F)c(NCc3nccnc3N(C)S(C)(=O)=O)n2)cc1	binding, competition with immobilised ligand	1 µM	remaining binding	8.3%
c1nc2c(Nc3ccc4c(c3)OCCO4)nc(Nc3ccc4c(c3)OCCO4)nc2[nH]1	enzyme activity, inhibitor	10 µM	activity vs control	2.3%
O=c1nc(-c2ccccn2)sc2ccccc12	cell-free assay, competition with immobilised ligand	1 µM	remaining binding	100%
Cc1[nH]c(/C=C2\C(=O)Nc3ccc(F)cc32)c(C)c1C(=O)N[C@H]1CCN(C(=O)N(C)C)C1	enzyme activity, inhibitor	0.1 µM	remaining activity	109%
CCCCN(CCCC)C(=O)CN1C[C@H](c2cc(OC)c3c(c2)OCO3)[C@@H](C(=O)O)[C@@H]1CC(C)(C)CCC	cell-free assay, competition with immobilised ligand	1 µM	remaining binding	100%
COc1cc2ncnc(Nc3ccc(Oc4ccccc4)cc3C)c2cc1OC	enzyme activity, inhibitor	1 µM	inhibition	3%
O=C1NC(=O)c2cc(Nc3ccc(F)cc3)c(Nc3ccc(F)cc3)cc21	cell-free assay	0.5 µM	remaining signal	111%
C[C@H](c1ccc(F)cc1)N(Cc1cccc(C(=O)O)c1)C(=O)c1cnc2ccccc2c1	cell-free assay, competition with immobilised ligand	1 µM	remaining binding	100%
Nc1nc(Nc2ccc(S(N)(=O)=O)cc2)nn1C(=O)c1c(F)cccc1F	cell-free assay	0.5 µM	remaining signal	79.7%
Cc1nc(Cc2cccc(C(F)(F)F)c2)sc1-c1ccc(C(N)=O)nc1	cell-free assay, competition with immobilised ligand	1 µM	remaining binding	100%
